In the library only some 2% were active in any assay of this set; here they are far more common.
LMPTP inh = LMPTP (human) inhibition; inhibition, % at 20 µM; AID 651560; 0.22% of 360,000 active; recombinant LMPTP-A, OMFP fluorogenic substrate, fluorescence intensity;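 active = compounds that cut the enzyme signal by at least half of the control window in the single-dose screen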
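Assay system: LMPTP-A, protein tyrosine phosphatase of low molecular weight / Medium: pH 6.0 Bis-Tris buffer with DTT and Triton X-100 / Schedule: 50 min enzyme reaction at room temperature, protected from light / Measured by: endpoint fluorescence intensity from OMFP dephosphorylation / Read-out basis: % inhibition relative to no-enzyme and uninhibited control wells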
Scp1 inh = inhibitors of human Scp-1 phosphatase. 0.88% of 340,000 active. inhibition, % at 20 µM. Recombinant Scp1, phosphopeptide, malachite green phosphate absorbance. Q9GZU7. AID 493091;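 active = inhibition above about 50% at 20 µM, limit read from the data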
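Test system: SCP-1 phosphatase catalytic domain, residues 76-261; measured by: colorimetric phosphate reagent with accelerator and stabiliser, absorbance at 630 nm; timing: enzyme reaction 45 min at room temperature, colour 5 min, stabilisation 30 min; also added: Phosphorylated 17-residue peptide substrate; compound dosing: one concentration, 20 µM, with 1.0% DMSO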
CSN inh = CSN deneddylation inhibition. Q92905. Purified CSN, SCF-Nedd8-OG deneddylation, fluorescence polarization. inhibition, % at 12.5 µM. 0.38% of 360,000 active;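 active = pattern-corrected inhibition above about 35%, with an unprinted fluorescence ratio check between 0.5 and 1.5, limit read from the data, passing the limit was not always enough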
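Material: human Csn5 produced in HEK293T cells; Input: enzyme 0.24 nM; Reagent: SCFSkp2-Nedd8OG substrate at 10 nM final; Dosing: 12.5 µM compound; Incubation: 90 min reaction at room temperature; Detection: fluorescence polarization of the substrate; Evaluation: % inhibition of substrate cleavage by Csn5; Control set: substrate-only high control, full reaction low control.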
DNMT1 block = inhibitors of human DNMT1; P26358; DNMT1 molecular beacon, Hinp1I cleavage, fluorescence; inhibition (reported as % activation of signal), % at 10 µM; 0.83% of 360,000 active; AID 588458; in the data active = inhibition above about 50%
SUMO1 PPI mod = modulators of human SUMO1-mediated protein-protein interactions. P63165. SUMO1 binding to a labelled peptide, TR-FRET, 1 h. inhibition, % at 20 µM. 0.33% of 360,000 active. AID 602429; in the data active = inhibition above about 37%
Target sequence (P63165 whole entry, looked up): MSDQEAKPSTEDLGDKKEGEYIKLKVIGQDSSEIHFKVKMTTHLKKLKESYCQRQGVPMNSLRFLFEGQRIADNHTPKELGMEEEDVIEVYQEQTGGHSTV
STEP inh = blocks human striatal-enriched tyrosine phosphatase; 0.25% of 360,000 active; inhibition, % at 20 µM; recombinant STEP, OMFP fluorogenic substrate, fluorescence;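 active = inhibition at 20 µM, scaled per plate between control wells, above about 37%, limit read from the data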
Target sequence (P54829 whole entry, looked up): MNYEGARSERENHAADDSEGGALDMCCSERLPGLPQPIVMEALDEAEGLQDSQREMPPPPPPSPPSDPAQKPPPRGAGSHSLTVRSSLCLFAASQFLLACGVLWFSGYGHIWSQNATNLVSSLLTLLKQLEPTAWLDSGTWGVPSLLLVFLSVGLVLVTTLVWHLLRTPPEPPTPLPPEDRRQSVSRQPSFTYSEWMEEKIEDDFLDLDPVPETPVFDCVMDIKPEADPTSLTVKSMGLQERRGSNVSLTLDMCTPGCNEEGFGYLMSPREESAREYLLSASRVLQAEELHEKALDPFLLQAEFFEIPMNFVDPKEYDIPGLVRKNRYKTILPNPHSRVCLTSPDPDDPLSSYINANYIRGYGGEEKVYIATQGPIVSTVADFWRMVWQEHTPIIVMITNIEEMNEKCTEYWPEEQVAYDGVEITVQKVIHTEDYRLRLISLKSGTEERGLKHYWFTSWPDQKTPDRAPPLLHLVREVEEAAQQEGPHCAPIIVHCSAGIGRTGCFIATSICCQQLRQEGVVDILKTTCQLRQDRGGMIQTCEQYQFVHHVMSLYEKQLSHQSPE
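Test system: STEP tyrosine phosphatase / Reagent: OMFP at 25 µM / Doses: 20 µM, 1% DMSO / Read-out: percent inhibition scaled to no-enzyme and uninhibited-enzyme controls, plate-pattern corrected / Detection: FITC-channel fluorescence of OMFP product / Medium: Bis-Tris buffer pH 6.0, 2.5 mM DTT, 0.005% Tween 20 / Schedule: 20 min at room temperature, dark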
Scp-1 conf = confirmation of human Scp-1 phosphatase inhibitors; shares compounds with Scp1 inh; recombinant SCP-1 catalytic domain, phosphate release, malachite green absorbance; inhibition, % at 20 µM; 61% of 2,500 active
MG interference = colorimetric interference in Scp-1 counter-screen; shares compounds with Scp1 inh; Colorimetric interference counterscreen, malachite green absorbance 630 nm; apparent inhibition (interference), % at 20 µM; 2,500 tested, under 10 active; AID 540313;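 note: compounds added after enzyme reaction finished so only phosphate colour detection is probed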
Scp-1 Tm shift = validation of human Scp-1 inhibitors by thermal shift binding. shares compounds with Scp1 inh. Recombinant SCP1, Sypro Orange thermal shift Tm. thermal shift relative to vanadate control, % at 40 µM. 25% of 1,500 active. AID 540329;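 active = substances whose mean melting-temperature shift, as a percentage of the reference inhibitor's shift, reaches about 5.3%, limit read from the data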
Each line names hits and unclear results; the compound was inactive in the other large screens (follow-up assays come after a bar, where shown).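 Rule for the calls, unless noted: active = inhibition of at least 30% at 20 µM; inactive = the rest.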

NS(=O)(=O)c1ccc(N/N=C/c2ccc(O)cc2O)c([N+](=O)[O-])c1	none
CCOc1ccc(C(=O)N2CCN(CC(=O)N3CCCC3)CC2)cc1OCC	none
CCCCNc1nnc(Cc2ccc(Cl)cc2)c(=O)[nH]1	Scp1 inh 96.6 | Scp-1 conf 75.8 | MG interference inactive | Scp-1 Tm shift inactive
O=C(CCCOc1ccccc1)N1CCN(S(=O)(=O)c2ccc(Cl)cc2)CC1	none
CC1CCC(NC(=O)CN2C(=O)c3cccnc3Oc3ccc(Cl)cc32)CC1 (stereo not drawn)	none
COc1ccc(C)cc1NC(=O)CNC(=O)[C@@H]1Cc2ccccc2CN1	none
COc1cc(/C=N/N=C(N)N)ccc1OCc1ccc(Cl)cc1	none
O=C(NNC(=O)c1ccc(NC(=O)c2ccccc2)cc1)c1ccccc1	Scp1 inh 62 | Scp-1 conf inactive | MG interference inactive
CC1CCCN(C(=O)CN(C)S(=O)(=O)c2ccc3c(c2)c(=O)n(C)c(=O)n3C)C1 (stereo not drawn)	none
CC(NC(=O)c1cc2c(=O)n(C)c3ccccc3c2n1C)c1ccc2c(c1)OCCO2 (stereo not drawn)	none
O=C(CNc1cccc2ccccc12)N/N=C/C=C/c1ccco1	none
CCn1cc(S(=O)(=O)c2ccc(C)cc2)c(=O)c2cc(F)c(N3CCN(C)CC3)cc21	Scp1 inh 61 | Scp-1 conf inactive | MG interference inactive
CCCc1nc2sc3c(SCC(=O)NCc4ccco4)ncnc3c2c2c1CCC2	Scp1 inh 81.7, DNMT1 block 90.7 | Scp-1 conf 59.5 | MG interference inactive | Scp-1 Tm shift inactive
COc1ccc(C(=O)NNC(=O)c2ccc3ccccc3c2O)cc1	none
Cn1ncc(C#N)c1/N=C/N(Cc1ccccc1)Cc1ccccc1	Scp1 inh 73 | Scp-1 conf inactive | MG interference inactive
Cc1ccccc1NCC(=O)N=Nc1c(O)[nH]c2ccc([N+](=O)[O-])cc12	none
Cc1ccc(C(=O)N2CCN(S(=O)(=O)c3cc(Br)ccc3Br)CC2)o1	Scp1 inh 68 | Scp-1 conf inactive | MG interference inactive
COC(=O)c1cc(O)cc(OC)c1C(=O)c1c(O)cc(C)cc1O	Scp1 inh 58 | Scp-1 conf 31 | MG interference inactive | Scp-1 Tm shift inactive
N#Cc1ccccc1OCC(=O)OCCCOC(=O)COc1ccccc1C#N	Scp1 inh 96.4 | Scp-1 conf inactive | MG interference inactive
N#CCSc1nc2ccccc2c(=O)n1CCCC(=O)NCc1ccco1	none
O=C(CCCSc1nc2ccccc2s1)Nc1nccs1	none
Cc1nonc1OCCCNc1ccc([N+](=O)[O-])cc1Cl	none
CN1CCC(N(C)C(=O)c2cccc(S(=O)(=O)N3CCc4ccccc43)c2)CC1	none
COc1c(N2CCN[C@H](C)C2)c(F)cc2c(=O)c(C(=O)O)cn(C3CC3)c12	none (no result: LMPTP inh, CSN inh, DNMT1 block, SUMO1 PPI mod, STEP inh)
Cc1ccc(/C=N/NC(=O)c2cccc(S(=O)(=O)Nc3ccccc3Cl)c2)o1	none
Cc1ccc([N+](=O)[O-])cc1S(=O)(=O)Nc1ccc(N2CCOCC2)cc1	none
CCOC(=O)C1CCN(c2c(NCCCN3CCN(Cc4ccccc4)CC3)c(=O)c2=O)CC1	none
O=C(O)C1CCCCC1C(=O)Nc1cccc(Br)c1 (stereo not drawn)	LMPTP inh 60.7, Scp1 inh 84.2, DNMT1 block 102.6, STEP inh 98.3 | Scp-1 conf 63.2 | MG interference inactive | Scp-1 Tm shift inactive
O=C(Cc1ccccc1)Nc1cccc(-c2nc3ncccc3o2)c1	Scp1 inh 67.8 | Scp-1 conf inactive | MG interference inactive
C[C@H](CO)N1C[C@H](C)[C@@H](CN(C)Cc2ccc(-c3ccccc3)cc2)Oc2c(NS(=O)(=O)c3ccccc3)cccc2C1=O	Scp1 inh 62 | Scp-1 conf inactive | MG interference inactive
Cc1cc(CSc2ccccc2)ccc1NC(=O)c1cccc([N+](=O)[O-])c1	Scp1 inh 54 | Scp-1 conf inactive | MG interference inactive
O=C(CCCCCNC(=O)N1CCn2c1nc1ccccc12)N[C@@H](Cc1ccccc1)C(=O)O	none
CC[N+]1=CN(c2ccccc2)C(C)=CC1(C)C	Scp1 inh 77.7 | Scp-1 conf 85.5 | MG interference inactive | Scp-1 Tm shift inactive
CCCn1c(SCC(=O)Nc2ccc3c(c2)OCO3)n[nH]c1=O	SUMO1 PPI mod 35
COc1ccc(CN2CCN(C3CCC3)CC2CCO)c(F)c1 (stereo not drawn)	none
Cc1ccc(SCC(=O)NC(=O)NC2CCCC2)c(C)c1	none
Cc1cccc2c1NC(=O)C2=O	DNMT1 block 50
O=C(Nc1cc(Cl)ccc1Cl)N1CCN(C(=O)Nc2cc(Cl)ccc2Cl)CC1	none
COc1ccc(C2C(C(C)=O)=C(C)Nc3ncnn32)cc1 (stereo not drawn)	none

Source: PubChem BioAssay
